Reference: ChEMBL document CHEMBL4004830 (J Med Chem, 2017)
Calls of active or inactive are those of the source. The calls are words filed in the database; no cut-off is given here.

Assays:
MV4-11 [1] = assay: Cell cycle arrest in human MV4-11 cells assessed as accumulation at G2/M phase at 0.20 uM after 24 hrs by propidium iodide staining based flow cytometry (reference value: 17.94%); assay type: functional
MV4-11 [2] = assay: Cell cycle arrest in human MV4-11 cells assessed as accumulation at sub-G1 phase at 0.04 uM after 24 hrs by propidium iodide staining based flow cytometry (reference value: 1.99%); assay type: functional
MV4-11 [3] = assay: Cell cycle arrest in human MV4-11 cells assessed as accumulation at S phase at 0.04 uM after 24 hrs by propidium iodide staining based flow cytometry (reference value: 19.07%); assay type: functional
MV4-11 [4] = assay: Cell cycle arrest in human MV4-11 cells assessed as accumulation at S phase at 0.40 uM after 24 hrs by propidium iodide staining based flow cytometry (reference value: 19.07%); assay type: functional
MV4-11 [5] = assay: Cell cycle arrest in human MV4-11 cells assessed as accumulation at G1 phase at 0.40 uM after 24 hrs by propidium iodide staining based flow cytometry (reference value: 61.01%); assay type: functional
MV4-11 [6] = assay: Cell cycle arrest in human MV4-11 cells assessed as accumulation at G1 phase at 0.04 uM after 24 hrs by propidium iodide staining based flow cytometry (reference value: 61.01%); assay type: functional
MV4-11 [7] = assay: Antitumor activity against human MV4-11 cells xenografted in nude BALB/c mouse assessed as tumor growth inhibition at 100 mg/kg, po qd administered for 33 consecutive days and left untreated for another 50 days; assay type: functional, organism-based
[8] = Dissociation constant, pKa of the compound by pH-metric titration method; assay type: physicochemical
[9] = Efflux ratio of apparent permeability co-efficient from basolateral to apical side over apical to basolateral side in human Caco2 cells; assay type: ADME, cell-based; settings: Caco-2
Procedure, shortened: (§1)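 Caco-2 monolayer assay measuring the apparent permeability coefficient (P_app, 10^-6 cm/s) in the A→B and B→A directions. Efflux ratio is the mean P_app B-A divided by the mean P_app A-B.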

CDK2/Cyclin A2 = CDK2/Cyclin A2 (Homo sapiens, UniProt P24941); assay: Inhibition of CDK2/cyclin A (unknown origin) in presence of [gamma-33P]-ATP […]; assay type: protein-complex assay; settings: read-out: Ki(app)
Mus musculus [10] = assay: Toxicity in nude BALB/c mouse assessed as overt toxicity at 20 to 100 mg/kg, po qd measured up to 14 days post dose; assay type: organism-based; settings: in vivo, 336 h
[11] = molecular target: Serine/threonine-protein kinase 16 (Homo sapiens) (UniProt O75716); assay: Inhibition of human STK16 (11 to 305 amino acid residues) expressed in bacterial expression system at 1 uM in presence of [gamma-33P]-ATP […]
Chain of Serine/threonine-protein kinase 16 (Homo sapiens) (O75716 whole entry, the tested form may be a part): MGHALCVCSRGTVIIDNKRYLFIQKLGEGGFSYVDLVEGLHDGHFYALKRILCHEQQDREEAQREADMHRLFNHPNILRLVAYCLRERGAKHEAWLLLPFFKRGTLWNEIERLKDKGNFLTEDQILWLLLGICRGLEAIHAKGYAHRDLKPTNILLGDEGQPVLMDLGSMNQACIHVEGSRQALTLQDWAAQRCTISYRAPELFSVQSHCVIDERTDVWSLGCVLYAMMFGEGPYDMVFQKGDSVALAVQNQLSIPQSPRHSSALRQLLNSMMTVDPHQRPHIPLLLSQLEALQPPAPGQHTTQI
Procedure, shortened: (§2)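 Broad kinome panel of 369 kinases screened at 1 µM test concentration.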

Cytochrome P450 2C19 = Cytochrome P450 2C19 (Homo sapiens, UniProt P33261); assay: Inhibition of CYP2C19 in human liver microsomes using mephenytoin as substrate in presence of NADPH; assay type: ADME
Chain of Cytochrome P450 2C19 (P33261 whole entry, canonical isoform): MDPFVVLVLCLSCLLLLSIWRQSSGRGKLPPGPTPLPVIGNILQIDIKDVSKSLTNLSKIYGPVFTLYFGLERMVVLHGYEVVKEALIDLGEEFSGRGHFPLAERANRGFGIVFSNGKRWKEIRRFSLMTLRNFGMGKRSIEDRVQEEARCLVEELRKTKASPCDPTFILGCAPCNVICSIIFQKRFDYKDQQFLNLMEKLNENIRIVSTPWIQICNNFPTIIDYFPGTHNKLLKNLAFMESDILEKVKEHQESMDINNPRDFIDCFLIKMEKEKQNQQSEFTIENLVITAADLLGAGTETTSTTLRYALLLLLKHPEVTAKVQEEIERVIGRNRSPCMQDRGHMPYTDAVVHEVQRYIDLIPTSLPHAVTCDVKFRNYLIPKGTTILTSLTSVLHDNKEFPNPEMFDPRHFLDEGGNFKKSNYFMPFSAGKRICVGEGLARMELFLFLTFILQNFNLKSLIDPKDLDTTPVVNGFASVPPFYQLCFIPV
Procedure, shortened: (§3)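 Human liver microsomes with NADPH and isoform-specific probe substrate (midazolam CYP3A4, dextromethorphan CYP2D6, ethoxyresorufin CYP1A, tolbutamide CYP2C9, mephenytoin CYP2C19); IC50 reported in µM.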

MV4-11 [12] = assay: Antitumor activity against human MV4-11 cells xenografted in nude BALB/c mouse assessed as median survival time at 100 mg/kg, po qd administered for 33 consecutive days and left untreated for another 50 days (reference value: 33 days); assay type: functional
Cytochrome P450 3A4 = Cytochrome P450 3A4 (Homo sapiens, UniProt P08684); assay: Inhibition of CYP3A4 in human liver microsomes using midazolam as substrate in presence of NADPH; assay type: ADME; procedure, shortened: as §3
Chain of Cytochrome P450 3A4 (P08684 whole entry): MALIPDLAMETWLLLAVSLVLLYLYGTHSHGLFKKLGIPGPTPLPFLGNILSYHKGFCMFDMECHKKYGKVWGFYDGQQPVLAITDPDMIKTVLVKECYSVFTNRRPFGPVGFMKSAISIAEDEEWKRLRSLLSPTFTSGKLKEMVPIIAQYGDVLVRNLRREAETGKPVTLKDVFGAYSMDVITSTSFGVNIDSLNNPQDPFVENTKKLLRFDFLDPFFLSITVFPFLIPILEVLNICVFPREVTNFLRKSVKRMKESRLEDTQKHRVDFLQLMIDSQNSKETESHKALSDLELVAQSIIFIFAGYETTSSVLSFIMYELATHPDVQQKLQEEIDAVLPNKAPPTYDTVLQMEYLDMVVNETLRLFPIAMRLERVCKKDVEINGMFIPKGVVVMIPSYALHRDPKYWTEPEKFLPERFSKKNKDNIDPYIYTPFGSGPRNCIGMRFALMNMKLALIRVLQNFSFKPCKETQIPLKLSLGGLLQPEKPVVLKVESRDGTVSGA

Cytochrome P450 1A2 = Cytochrome P450 1A2 (Homo sapiens, UniProt P05177); assay: Inhibition of CYP1A2 in human liver microsomes using ethoxyresorufin as substrate in presence of NADPH; assay type: ADME; procedure, shortened: as §3
[13] = Volume of distribution at steady state in BALB/c mouse at 2 mg/kg, iv up to 24 hrs by LC-MS/MS analysis; assay type: ADME, organism-based; settings: in vivo, read-out: Vdss
Procedure, shortened: (§4)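 Single-dose pharmacokinetics in male animals: albino Wistar rats given 5 mg/kg IV or 20 mg/kg PO, and BALB/c mice given 2 mg/kg IV or 10 mg/kg PO.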

[14] = molecular target: LIM domain kinase 1 (Homo sapiens) (UniProt P53667); assay: Inhibition of full-length human LIMK1 (1 to 647 amino acid residues) expressed in bacterial expression system at 1 uM in presence of [gamma-33P]-ATP […]; procedure, shortened: as §2
Chain of LIM domain kinase 1 (Homo sapiens) (P53667 whole entry, looked up, the tested form may be a part): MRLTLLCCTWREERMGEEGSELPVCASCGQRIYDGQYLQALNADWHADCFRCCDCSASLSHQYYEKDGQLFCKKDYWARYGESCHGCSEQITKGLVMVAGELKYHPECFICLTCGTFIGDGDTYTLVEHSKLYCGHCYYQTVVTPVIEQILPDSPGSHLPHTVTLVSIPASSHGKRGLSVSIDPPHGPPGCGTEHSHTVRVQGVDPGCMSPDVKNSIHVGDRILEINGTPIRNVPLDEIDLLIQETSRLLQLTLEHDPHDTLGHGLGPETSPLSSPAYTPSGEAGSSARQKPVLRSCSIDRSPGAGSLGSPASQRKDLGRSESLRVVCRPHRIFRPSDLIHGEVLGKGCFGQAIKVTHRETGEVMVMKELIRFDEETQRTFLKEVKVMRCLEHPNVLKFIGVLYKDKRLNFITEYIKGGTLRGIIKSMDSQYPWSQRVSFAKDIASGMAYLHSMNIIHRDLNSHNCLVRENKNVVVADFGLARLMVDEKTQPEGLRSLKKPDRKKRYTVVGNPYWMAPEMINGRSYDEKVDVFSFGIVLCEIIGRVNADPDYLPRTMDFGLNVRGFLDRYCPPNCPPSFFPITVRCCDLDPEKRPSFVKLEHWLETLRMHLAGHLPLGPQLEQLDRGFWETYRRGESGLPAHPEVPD

[15] = molecular target: Dual specificity tyrosine-phosphorylation-regulated kinase 2 (Homo sapiens) (UniProt Q92630); assay: Inhibition of full-length human DYRK2 (1 to 528 amino acid residues) expressed in mammalian expression system at 1 uM in presence of [gamma-33P]-ATP […]; procedure, shortened: as §2
Chain of Dual specificity tyrosine-phosphorylation-regulated kinase 2 (Homo sapiens) (Q92630 whole entry, the tested form may be a part): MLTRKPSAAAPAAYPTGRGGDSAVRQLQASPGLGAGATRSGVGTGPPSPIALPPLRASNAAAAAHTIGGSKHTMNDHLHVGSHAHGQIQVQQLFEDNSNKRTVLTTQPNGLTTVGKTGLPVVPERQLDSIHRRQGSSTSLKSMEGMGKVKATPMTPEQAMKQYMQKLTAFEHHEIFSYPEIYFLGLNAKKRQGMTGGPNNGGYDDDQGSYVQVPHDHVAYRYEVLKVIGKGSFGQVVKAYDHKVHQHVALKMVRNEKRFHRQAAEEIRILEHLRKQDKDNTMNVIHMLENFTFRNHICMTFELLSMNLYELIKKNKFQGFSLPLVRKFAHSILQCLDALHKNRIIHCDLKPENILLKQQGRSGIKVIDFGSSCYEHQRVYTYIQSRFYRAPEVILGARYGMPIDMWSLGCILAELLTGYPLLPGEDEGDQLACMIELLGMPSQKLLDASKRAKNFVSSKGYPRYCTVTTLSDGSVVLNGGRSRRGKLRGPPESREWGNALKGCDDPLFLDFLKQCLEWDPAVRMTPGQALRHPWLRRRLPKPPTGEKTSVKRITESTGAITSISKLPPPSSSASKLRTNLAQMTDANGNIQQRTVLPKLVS

Mus musculus [16] = assay: Toxicity in nude BALB/c mouse assessed as body weight loss at 20 to 100 mg/kg, po qd measured up to 14 days post dose; assay type: organism-based; settings: in vivo, 336 h
Mus musculus [17] = assay: Toxicity in nude BALB/c mouse xenografted with human MV4-11 cells assessed as overt toxicity at 100 mg/kg, po qd for 33 consecutive days and left untreated for another 50 days; assay type: organism-based; settings: in vivo, 1200 h
[18] = Volume of distribution at steady state in albino Wistar rat at 5 mg/kg, iv up to 24 hrs by LC-MS/MS analysis; assay type: ADME, organism-based; settings: in vivo, read-out: Vdss; procedure, shortened: as §4
[19] = Oral bioavailability in BALB/c mouse at 10 mg/kg measured up to 24 hrs by LC-MS/MS analysis; assay type: ADME, organism-based; settings: in vivo; procedure, shortened: as §4
[20] = Half life in BALB/c mouse at 10 mg/kg administered via oral gavage measured up to 24 hrs by LC-MS/MS analysis; assay type: ADME, organism-based; settings: in vivo
Procedure, shortened: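 Single-dose pharmacokinetics in male BALB/c mice, 2 mg/kg IV or 10 mg/kg PO.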

[21] = Tmax in BALB/c mouse at 10 mg/kg administered via oral gavage measured up to 24 hrs by LC-MS/MS analysis; assay type: ADME, organism-based; settings: in vivo; procedure, shortened: as §4
[22] = Apparent permeability co-efficient from apical to basolateral side in human Caco2 cells; assay type: ADME, cell-based; settings: Caco-2; procedure, shortened: as §1
[23] = AUC (0 to t) in BALB/c mouse at 10 mg/kg administered via oral gavage measured up to 24 hrs by LC-MS/MS analysis; assay type: ADME, organism-based; set-up: dose 10 mg/kg, time < 24 hr, route oral; settings: in vivo
Cytochrome P450 2D6 = Cytochrome P450 2D6 (Homo sapiens, UniProt P10635); assay: Inhibition of CYP2D6 in human liver microsomes using dextromethorphan as substrate in presence of NADPH; assay type: ADME; procedure, shortened: as §3
Chain of Cytochrome P450 2D6 (P10635 whole entry): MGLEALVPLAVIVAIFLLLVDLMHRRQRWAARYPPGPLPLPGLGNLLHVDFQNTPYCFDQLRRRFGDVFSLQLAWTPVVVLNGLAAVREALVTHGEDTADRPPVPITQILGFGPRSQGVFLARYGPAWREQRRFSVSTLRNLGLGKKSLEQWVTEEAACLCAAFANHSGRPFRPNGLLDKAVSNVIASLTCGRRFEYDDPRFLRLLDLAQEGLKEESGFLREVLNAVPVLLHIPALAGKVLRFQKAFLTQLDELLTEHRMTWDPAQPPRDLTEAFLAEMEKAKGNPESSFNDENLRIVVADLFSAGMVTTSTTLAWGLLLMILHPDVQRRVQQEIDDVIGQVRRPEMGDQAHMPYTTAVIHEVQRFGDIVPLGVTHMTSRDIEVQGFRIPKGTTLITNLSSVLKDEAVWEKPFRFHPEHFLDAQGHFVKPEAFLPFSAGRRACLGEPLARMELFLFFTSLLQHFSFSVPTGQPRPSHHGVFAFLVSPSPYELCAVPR

Cytochrome P450 2C9 = Cytochrome P450 2C9 (Homo sapiens, UniProt P11712); assay: Inhibition of CYP2C9 in human liver microsomes using tolbutamide as substrate in presence of NADPH; assay type: ADME; procedure, shortened: as §3
Chain of Cytochrome P450 2C9 (P11712 whole entry): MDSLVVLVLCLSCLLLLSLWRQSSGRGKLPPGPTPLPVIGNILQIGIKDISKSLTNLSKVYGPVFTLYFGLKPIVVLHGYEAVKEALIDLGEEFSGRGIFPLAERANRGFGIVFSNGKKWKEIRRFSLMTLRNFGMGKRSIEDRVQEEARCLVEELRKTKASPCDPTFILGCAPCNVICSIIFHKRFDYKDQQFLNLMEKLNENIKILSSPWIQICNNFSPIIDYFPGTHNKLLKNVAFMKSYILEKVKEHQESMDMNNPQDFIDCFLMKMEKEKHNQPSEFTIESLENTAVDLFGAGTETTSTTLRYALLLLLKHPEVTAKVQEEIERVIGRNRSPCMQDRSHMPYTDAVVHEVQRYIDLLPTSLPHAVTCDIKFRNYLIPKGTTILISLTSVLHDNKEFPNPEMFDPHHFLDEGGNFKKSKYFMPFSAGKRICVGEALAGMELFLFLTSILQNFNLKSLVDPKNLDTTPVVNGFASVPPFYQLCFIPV

[24] = molecular target: Voltage-gated inwardly rectifying potassium channel KCNH2 (Homo sapiens, UniProt Q12809); assay: Inhibition of human ERG expressed in CHO cells by patch clamp electrophysiology; assay type: cell-based
Chain of Voltage-gated inwardly rectifying potassium channel KCNH2 (Q12809 whole entry): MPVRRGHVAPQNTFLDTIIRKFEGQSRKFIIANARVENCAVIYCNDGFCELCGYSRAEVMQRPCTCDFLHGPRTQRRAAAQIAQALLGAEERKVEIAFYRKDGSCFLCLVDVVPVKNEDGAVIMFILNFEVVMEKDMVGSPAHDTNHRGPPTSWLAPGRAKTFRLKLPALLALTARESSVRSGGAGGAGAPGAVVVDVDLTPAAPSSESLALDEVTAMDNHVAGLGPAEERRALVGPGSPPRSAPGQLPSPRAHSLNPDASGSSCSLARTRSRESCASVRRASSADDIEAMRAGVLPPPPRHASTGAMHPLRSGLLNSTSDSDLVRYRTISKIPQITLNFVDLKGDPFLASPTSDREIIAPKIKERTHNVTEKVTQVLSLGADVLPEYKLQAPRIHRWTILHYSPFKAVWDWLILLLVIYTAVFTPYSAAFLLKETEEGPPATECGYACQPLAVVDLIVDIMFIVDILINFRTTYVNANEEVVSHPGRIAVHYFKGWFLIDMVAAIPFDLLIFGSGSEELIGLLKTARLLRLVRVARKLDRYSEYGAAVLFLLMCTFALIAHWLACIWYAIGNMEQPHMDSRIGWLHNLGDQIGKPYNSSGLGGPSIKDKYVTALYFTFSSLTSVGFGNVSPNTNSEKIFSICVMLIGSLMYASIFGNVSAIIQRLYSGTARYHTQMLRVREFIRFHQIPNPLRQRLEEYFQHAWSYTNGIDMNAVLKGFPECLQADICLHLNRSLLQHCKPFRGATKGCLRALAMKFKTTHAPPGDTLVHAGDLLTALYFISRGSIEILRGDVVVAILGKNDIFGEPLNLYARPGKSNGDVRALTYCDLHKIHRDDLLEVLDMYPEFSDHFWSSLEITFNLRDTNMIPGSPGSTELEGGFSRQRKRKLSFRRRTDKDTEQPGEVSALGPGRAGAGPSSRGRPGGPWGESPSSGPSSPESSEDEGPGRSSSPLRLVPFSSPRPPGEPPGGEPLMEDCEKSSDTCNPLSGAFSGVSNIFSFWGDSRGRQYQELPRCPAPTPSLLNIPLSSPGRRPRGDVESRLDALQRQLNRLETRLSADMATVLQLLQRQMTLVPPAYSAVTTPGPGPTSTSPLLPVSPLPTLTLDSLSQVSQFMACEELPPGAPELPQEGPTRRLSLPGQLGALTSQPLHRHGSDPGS
Procedure, shortened: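 Cardiac toxicity assay in CHO cells expressing hERG; IC50 determined.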

Homo sapiens = species on record: Homo sapiens; assay: Selectivity ratio of Ki for CDK2/cyclin A (unknown origin) to Ki for CDK4/cyclin D1 (unknown origin)
Procedure, shortened: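 Apparent Ki for each CDK–cyclin complex (CDK4–cyclin D1, CDK6–cyclin D3, CDK2–cyclin A) calculated from the half-maximal inhibition (IC50) and that kinase's Km(ATP). The selectivity ratio is the CDK2 Ki divided by the CDK4 or CDK6 Ki.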

CC(=O)c1c(C)c2cnc(Nc3ccc(N4CCNCC4)cn3)nc2n(C2CCCC2)c1=O [PALBOCICLIB]
Activity (MV4-11 [1]): 5.74% | Activity (MV4-11 [2]): 2.66% | Activity (MV4-11 [3]): 15.52% | Activity (MV4-11 [4]): 6.02% | Activity (MV4-11 [5]): 85.35% | Activity (MV4-11 [6]): 68.17%

Cc1nc(NC2CCCC2)sc1-c1ccnc(Nc2ccc(N3CCOCC3)cn2)n1
TGI (MV4-11 [7]): Active | pKa [8]: 3.98 to 5.68 | efflux ratio [9]: 0.396 to 4 | Ki (CDK2/Cyclin A2): 4.68 µM | Activity (Mus musculus [10]): Non-Toxic | inhibition [11]: Active | IC50 (Cytochrome P450 2C19): > 25 µM | MST (MV4-11 [12]): 55 days | IC50 (Cytochrome P450 3A4): > 25 µM | IC50 (Cytochrome P450 1A2): > 25 µM | Vd [13]: 5.6 L/kg | inhibition [14]: Active | inhibition [15]: Active | Activity (Mus musculus [16]): Non-Toxic | Activity (Mus musculus [17]): Non-Toxic | Vd [18]: 1.5 L/kg | bioavailability [19]: 100% | half-life [20]: 5 h | Tmax [21]: 2 h | Papp A→B [22]: 10.1 ×10⁻⁶ cm/s | AUC(0-t) at 24 h [23]: 5.9 µM·h | IC50 (Cytochrome P450 2D6): > 25 µM | IC50 (Cytochrome P450 2C9): > 25 µM | IC50 [24]: > 10 µM | Ratio Ki (Homo sapiens): > 1200
